In ChEMBL document CHEMBL1255475, “Mutant prevention concentrations of four carbapenems against gram-negative rods” (2010):
In brackets after ≈: the same amount, converted by molar mass.

Columns and labels:
Type in all cases: functional
[1] = system: Klebsiella pneumoniae; assay: Antibacterial activity against beta-lactamase-positive ESBL-negative Klebsiella pneumoniae E477 incubated up to 7 days by agar dilution method; conditions: E477, 168 h
[2] = system: Escherichia coli; assay: Antibacterial activity against beta-lactamase-positive ESBL-negative Escherichia coli E437 assessed as mutant prevention concentration after overnight incubation
Summary of the method: (§1)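 Overnight growth on blood trypticase soy agar (35°C, air) was resuspended in 0.9% saline and counted on drug-free Mueller-Hinton agar. […] Colonies were retested by agar dilution to confirm mutants. MPC was the lowest concentration preventing resistant-mutant growth.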

[3] = system: Klebsiella pneumoniae; assay: Antibacterial activity against beta-lactamase-positive ESBL-positive Klebsiella pneumoniae E476 incubated up to 7 days by agar dilution method; conditions: E476, 168 h
[4] = system: Escherichia coli; assay: Antibacterial activity against beta-lactamase-positive ESBL-negative Escherichia coli E430 incubated up to 7 days by agar dilution method; conditions: E430, 168 h
Summary of the method: (§2)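 MIC by CLSI agar dilution, with quality-control strains in each run. Beta-lactamase status was set by 30 μg cefazolin Kirby-Bauer disk diffusion. ESBL status was set by cefotaxime and ceftazidime disks (30 μg) with and without clavulanic acid (10 μg).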

[5] = system: Klebsiella pneumoniae; assay: Antibacterial activity against beta-lactamase-negative Klebsiella pneumoniae E358 incubated up to 7 days by agar dilution method; conditions: E358, 168 h
[6] = system: Klebsiella pneumoniae; assay: Antibacterial activity against beta-lactamase-positive ESBL-negative Klebsiella pneumoniae E481 assessed as mutant prevention concentration after overnight incubation; summary of the method: as §1
[7] = system: Klebsiella pneumoniae; assay: Antibacterial activity against beta-lactamase-positive ESBL-positive Klebsiella pneumoniae E478 assessed as mutant prevention concentration after overnight incubation; summary of the method: as §1
[8] = system: Klebsiella pneumoniae; assay: Antibacterial activity against beta-lactamase-positive ESBL-negative Klebsiella pneumoniae E474 assessed as mutant prevention concentration after overnight incubation; summary of the method: as §1
[9] = system: Klebsiella pneumoniae; assay: Antibacterial activity against beta-lactamase-negative Klebsiella pneumoniae E419 assessed as mutant prevention concentration after overnight incubation; summary of the method: as §1
[10] = system: Klebsiella pneumoniae; assay: Antibacterial activity against beta-lactamase-positive ESBL-negative Klebsiella pneumoniae E472 incubated up to 7 days by agar dilution method; conditions: E472, 168 h
[11] = system: Escherichia coli; assay: Antibacterial activity against beta-lactamase-negative Escherichia coli E350 […] by agar dilution method
[12] = system: Escherichia coli; assay: Antibacterial activity against beta-lactamase-positive ESBL-positive Escherichia coli E458 assessed as mutant prevention concentration after overnight incubation; summary of the method: as §1
[13] = system: Escherichia coli; assay: Antibacterial activity against beta-lactamase-positive ESBL-positive Escherichia coli E465 incubated up to 7 days by agar dilution method; conditions: E465, 168 h; summary of the method: as §2
[14] = system: Klebsiella pneumoniae; assay: Antibacterial activity against beta-lactamase-positive ESBL-negative Klebsiella pneumoniae E479 incubated up to 7 days by agar dilution method; conditions: E479, 168 h
Summary of the method: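 MPC determination: overnight cultures on blood trypticase soy agar at 35°C in air were resuspended in 0.9% saline, and CFU were counted on drug-free Mueller-Hinton agar. […] Growth was retested by agar dilution to confirm mutants. MPC was the lowest concentration preventing resistant-mutant growth.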

[15] = system: Klebsiella pneumoniae; assay: Antibacterial activity against beta-lactamase-positive ESBL-negative Klebsiella pneumoniae E472 assessed as mutant prevention concentration after overnight incubation; summary of the method: as §1
[16] = system: Escherichia coli; assay: Antibacterial activity against beta-lactamase-positive ESBL-negative Escherichia coli E415 incubated up to 7 days by agar dilution method; conditions: E415, 168 h; summary of the method: as §2
[17] = system: Escherichia coli; assay: Antibacterial activity against beta-lactamase-negative Escherichia coli E347 incubated up to 7 days by agar dilution method; conditions: E347, 168 h
[18] = system: Klebsiella pneumoniae; assay: Antibacterial activity against beta-lactamase-negative Klebsiella pneumoniae E360 incubated up to 7 days by agar dilution method; conditions: E360, 168 h
[19] = system: Klebsiella pneumoniae; assay: Antibacterial activity against beta-lactamase-positive ESBL-positive Klebsiella pneumoniae E475 assessed as mutant prevention concentration after overnight incubation; summary of the method: as §1
[20] = system: Escherichia coli; assay: Antibacterial activity against beta-lactamase-positive ESBL-positive Escherichia coli E450 assessed as mutant prevention concentration after overnight incubation; summary of the method: as §1
[21] = system: Escherichia coli; assay: Antibacterial activity against beta-lactamase-positive ESBL-negative Escherichia coli E430 assessed as mutant prevention concentration after overnight incubation; summary of the method: as §1
[22] = system: Klebsiella pneumoniae; assay: Antibacterial activity against beta-lactamase-negative Klebsiella pneumoniae E417 assessed as mutant prevention concentration after overnight incubation
[23] = system: Escherichia coli; assay: Antibacterial activity against beta-lactamase-positive ESBL-negative Escherichia coli E483 […] by agar dilution method
[24] = system: Escherichia coli; assay: Antibacterial activity against beta-lactamase-negative Escherichia coli E345 assessed as mutant prevention concentration after overnight incubation
[25] = system: Escherichia coli; assay: Antibacterial activity against beta-lactamase-positive ESBL-negative Escherichia coli E412 assessed as mutant prevention concentration after overnight incubation; summary of the method: as §1
[26] = system: Escherichia coli; assay: Antibacterial activity against beta-lactamase-negative Escherichia coli E347 assessed as mutant prevention concentration after overnight incubation
[27] = system: Escherichia coli; assay: Antibacterial activity against beta-lactamase-negative Escherichia coli E344 assessed as mutant prevention concentration after overnight incubation
[28] = system: Acinetobacter baumannii; assay: Antibacterial activity against Acinetobacter baumannii A891 assessed as mutant prevention concentration after overnight incubation
[29] = system: Pseudomonas aeruginosa; assay: Antibacterial activity against Pseudomonas aeruginosa P327 assessed as mutant prevention concentration after overnight incubation
[30] = system: Acinetobacter baumannii; assay: Antibacterial activity against Acinetobacter baumannii A898 assessed as mutant prevention concentration after overnight incubation
[31] = system: Pseudomonas aeruginosa; assay: Antibacterial activity against Pseudomonas aeruginosa P353 assessed as mutant prevention concentration after overnight incubation
[32] = system: Pseudomonas aeruginosa; assay: Antibacterial activity against Pseudomonas aeruginosa P322 assessed as mutant prevention concentration after overnight incubation
[33] = system: Acinetobacter baumannii; assay: Antibacterial activity against Acinetobacter baumannii A912 assessed as mutant prevention concentration after overnight incubation
[34] = system: Pseudomonas aeruginosa; assay: Antibacterial activity against Pseudomonas aeruginosa P338 assessed as mutant prevention concentration after overnight incubation
[35] = system: Pseudomonas aeruginosa; assay: Antibacterial activity against Pseudomonas aeruginosa P373 assessed as mutant prevention concentration after overnight incubation
[36] = system: Pseudomonas aeruginosa; assay: Antibacterial activity against Pseudomonas aeruginosa P363 assessed as mutant prevention concentration after overnight incubation
[37] = system: Acinetobacter baumannii; assay: Antibacterial activity against Acinetobacter baumannii A885 assessed as mutant prevention concentration after overnight incubation
[38] = system: Pseudomonas aeruginosa; assay: Antibacterial activity against Pseudomonas aeruginosa P319 assessed as mutant prevention concentration after overnight incubation
[39] = system: Pseudomonas aeruginosa; assay: Antibacterial activity against Pseudomonas aeruginosa P328 assessed as mutant prevention concentration after overnight incubation
[40] = system: Pseudomonas aeruginosa; assay: Antibacterial activity against Pseudomonas aeruginosa P370 assessed as mutant prevention concentration after overnight incubation
[41] = system: Pseudomonas aeruginosa; assay: Antibacterial activity against Pseudomonas aeruginosa P352 assessed as mutant prevention concentration after overnight incubation
[42] = system: Pseudomonas aeruginosa; assay: Antibacterial activity against Pseudomonas aeruginosa P369 assessed as mutant prevention concentration after overnight incubation
[43] = system: Acinetobacter baumannii; assay: Antibacterial activity against Acinetobacter baumannii A903 assessed as mutant prevention concentration after overnight incubation
[44] = system: Pseudomonas aeruginosa; assay: Antibacterial activity against Pseudomonas aeruginosa P320 assessed as mutant prevention concentration after overnight incubation
[45] = system: Acinetobacter baumannii; assay: Antibacterial activity against Acinetobacter baumannii A894 assessed as mutant prevention concentration after overnight incubation
[46] = system: Acinetobacter baumannii; assay: Antibacterial activity against Acinetobacter baumannii A897 assessed as mutant prevention concentration after overnight incubation

Molecule `C[C@@H](O)[C@H]1C(=O)N2C(C(=O)O)=C(S[C@@H]3CN[C@H](C(=O)Nc4cccc(C(=O)O)c4)C3)[C@H](C)[C@H]12` has an MIC [1] of 8 µg/mL (≈ 16.8 µM), an MPC [2] of 0.125 µg/mL and an MIC [3] of 8 µg/mL (≈ 16.8 µM). For the same molecule, the MIC [4] was 0.06 µg/mL (≈ 0.126 µM), the MIC [5] was 0.008 µg/mL (≈ 0.0168 µM) and the MPC [6] was 8 µg/mL. For the same molecule, the MPC [7] was 16 µg/mL, the MPC [8] was 32 µg/mL and the MPC [9] was 0.03 µg/mL. It also gave an MIC [10] of 8 µg/mL (≈ 16.8 µM), an MIC [11] of 0.016 µg/mL (≈ 0.0336 µM) and an MPC [12] of 0.5 µg/mL. For the same molecule, the MIC [13] was 0.25 µg/mL (≈ 0.526 µM), the MIC [14] was 8 µg/mL (≈ 16.8 µM) and the MPC [15] was 64 µg/mL. It also gave an MIC [16] of 0.125 µg/mL (≈ 0.263 µM), an MIC [17] of 0.008 µg/mL (≈ 0.0168 µM) and an MIC [18] of 0.008 µg/mL (≈ 0.0168 µM). For the same molecule, the MPC [19] was 16 µg/mL, the MPC [20] was 1 µg/mL and the MPC [21] was over 0.5 µg/mL. The MPC [22] was 0.016 µg/mL, the MIC [23] was 4 µg/mL (≈ 8.41 µM) and the MPC [24] was 0.03 µg/mL. The MPC [25] was 1 µg/mL, the MPC [26] was 0.03 µg/mL and the MPC [27] was 0.03 µg/mL.

`C[C@@H](O)[C@H]1C(=O)N2C(C(=O)O)=C(S[C@@H]3CN[C@H](CNS(N)(=O)=O)C3)[C@H](C)[C@H]12` [DORIPENEM] was tested, and the MPC [28] was 2 µg/mL, the MPC [29] was 4 µg/mL and the MPC [30] was 4 µg/mL. For the same molecule, the MIC [1] was 2 µg/mL (≈ 4.76 µM), the MPC [2] was 0.125 µg/mL and the MIC [3] was 2 µg/mL (≈ 4.76 µM). The MIC [4] was 0.03 µg/mL (≈ 0.0713 µM), the MPC [31] was 2 µg/mL and the MIC [5] was 0.06 µg/mL (≈ 0.143 µM). It also gave an MPC [32] of 4 µg/mL, an MPC [33] of 8 µg/mL and an MPC [6] of 8 µg/mL. For the same molecule, the MPC [34] was 4 µg/mL, the MPC [35] was over 4 µg/mL and the MPC [7] was over 64 µg/mL. For the same molecule, the MPC [8] was 32 µg/mL, the MPC [9] was 0.25 µg/mL and the MIC [10] was 2 µg/mL (≈ 4.76 µM). For the same molecule, the MIC [11] was 0.06 µg/mL (≈ 0.143 µM), the MPC [36] was 4 µg/mL and the MPC [37] was 8 µg/mL. The MPC [38] was 8 µg/mL, the MPC [39] was 4 µg/mL and the MPC [40] was 4 µg/mL. The MPC [12] was 0.06 µg/mL, the MPC [41] was 2 µg/mL and the MIC [13] was 0.03 µg/mL (≈ 0.0713 µM). It also gave an MPC [42] of 2 µg/mL, an MIC [14] of 4 µg/mL (≈ 9.51 µM) and an MPC [15] of 64 µg/mL. It also gave an MPC [43] of 4 µg/mL, an MIC [16] of 0.03 µg/mL (≈ 0.0713 µM) and an MIC [17] of 0.03 µg/mL (≈ 0.0713 µM). The MIC [18] was 0.06 µg/mL (≈ 0.143 µM), the MPC [19] was 16 µg/mL and the MPC [20] was 0.125 µg/mL. For the same molecule, the MPC [21] was 0.125 µg/mL, the MPC [22] was 0.125 µg/mL and the MIC [23] was 0.25 µg/mL (≈ 0.595 µM). The MPC [44] was over 2 µg/mL, the MPC [45] was 2 µg/mL and the MPC [46] was 1 µg/mL. It also gave an MPC [24] of 0.06 µg/mL, an MPC [25] of 0.125 µg/mL and an MPC [26] of 0.06 µg/mL. For the same molecule, the MPC [27] was 0.06 µg/mL.
